# pCIP destab: p/CIP protein destabilization | 0.01% of 290,000 active | F442A p/CIP-EGFP cells, EGFP fluorescence, 16 h | Q05BA5 | AID 1984 | decrease of EGFP signal, % at 10 µM;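 active = EGFP signal decrease of at least 30% at 10 µM or well 3 SD below plate mean, unless failing retest; inactive = the rest, including hits failing retest or dose response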
# Target sequence (Q05BA5 1-1403): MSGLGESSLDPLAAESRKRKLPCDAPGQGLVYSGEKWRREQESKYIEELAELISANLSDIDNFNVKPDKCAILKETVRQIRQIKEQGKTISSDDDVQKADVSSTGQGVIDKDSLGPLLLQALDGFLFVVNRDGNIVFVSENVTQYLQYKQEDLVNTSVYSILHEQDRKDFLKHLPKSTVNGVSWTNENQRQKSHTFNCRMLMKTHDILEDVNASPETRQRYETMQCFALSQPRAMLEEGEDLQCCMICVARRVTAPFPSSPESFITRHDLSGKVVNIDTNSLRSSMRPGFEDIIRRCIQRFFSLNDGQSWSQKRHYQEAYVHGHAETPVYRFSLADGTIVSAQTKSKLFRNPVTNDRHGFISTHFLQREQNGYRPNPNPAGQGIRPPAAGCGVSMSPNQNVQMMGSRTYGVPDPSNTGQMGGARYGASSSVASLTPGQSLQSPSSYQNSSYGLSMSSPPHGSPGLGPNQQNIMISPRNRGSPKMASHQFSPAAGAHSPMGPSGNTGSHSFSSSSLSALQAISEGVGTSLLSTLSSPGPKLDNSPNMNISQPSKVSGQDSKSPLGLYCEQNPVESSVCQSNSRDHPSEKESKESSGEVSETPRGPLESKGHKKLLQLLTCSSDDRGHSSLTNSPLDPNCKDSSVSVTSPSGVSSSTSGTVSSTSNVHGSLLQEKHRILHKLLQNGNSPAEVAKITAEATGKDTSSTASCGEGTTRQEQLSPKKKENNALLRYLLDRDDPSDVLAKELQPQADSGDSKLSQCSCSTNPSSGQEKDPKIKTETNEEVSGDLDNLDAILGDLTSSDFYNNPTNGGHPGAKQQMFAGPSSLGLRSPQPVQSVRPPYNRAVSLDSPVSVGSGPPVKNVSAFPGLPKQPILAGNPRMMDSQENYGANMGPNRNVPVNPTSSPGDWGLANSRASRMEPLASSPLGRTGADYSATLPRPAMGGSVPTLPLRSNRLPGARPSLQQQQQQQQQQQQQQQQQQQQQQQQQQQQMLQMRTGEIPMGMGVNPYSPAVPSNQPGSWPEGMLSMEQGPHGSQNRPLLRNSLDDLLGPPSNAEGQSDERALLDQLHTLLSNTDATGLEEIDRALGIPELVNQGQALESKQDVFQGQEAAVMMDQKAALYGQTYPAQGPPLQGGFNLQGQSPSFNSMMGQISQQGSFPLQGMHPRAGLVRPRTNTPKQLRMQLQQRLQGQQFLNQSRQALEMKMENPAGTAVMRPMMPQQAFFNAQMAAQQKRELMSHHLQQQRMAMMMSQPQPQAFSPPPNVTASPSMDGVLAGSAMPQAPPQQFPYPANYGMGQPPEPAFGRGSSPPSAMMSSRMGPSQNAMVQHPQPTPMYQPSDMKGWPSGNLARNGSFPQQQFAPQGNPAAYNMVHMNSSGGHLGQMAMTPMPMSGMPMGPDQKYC
# CTSL1 counter: counter-screen for PFM18AAP inhibitors: inhibitors of F. hepatica cathepsin L1; 0.49% of 300,000 active; AID 1906; recombinant F. hepatica cathepsin L1, Z-Leu-Arg-MCA fluorescence; inhibition, % at 5.96 µM;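 active = inhibition above the mean of all tested compounds plus 3 SD, set per screening campaign, cut at about 17% in these data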;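 also: 0% = plate median of test compound wells and 100% = 1 µM Z-Phe-Ala-diazomethylketone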
# Hep lipid drop: modulators of hepatic lipid droplet formation; AML12 mouse hepatocytes, oleate lipid droplets, BODIPY imaging; inhibition, % at 6.5 µM; 0.4% of 240,000 active; AID 1656;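 active = lipid droplet intensity inhibited by at least 50%, with more than 500 cells counted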
#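 material = mouse AML12 hepatocyte cell line, fixed after treatment | also added = 100 µM oleic acid challenge | doses = compound at 6.5 µM only | schedule = overnight exposure | technique = Image-based BODIPY and DAPI two-channel analysis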
# Arrestin-AP2 inh: inhibitors of human beta-arrestin and AP2 interaction | inhibition, % at 10 µM | FITC-arrestin peptide / GST-AP2 beads, flow cytometry; AP2 beta2 appendage carries R879A mutation | 0.31% of 340,000 active;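 active = inhibition above a set limit, near 3 SD of compounds lacking own fluorescence, cut at about 54% in these data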;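 also: plate controls were DMSO wells for no effect and 5 µM unlabelled arrestin peptide for full effect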
#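 System: GST-tagged AP2 beta2-adaptin appendage (R879A) on 4 µm glutathione beads / Reagent: FITC-arrestin peptide, 50 nM / Detection: HyperCyt-sampled flow cytometry, FL1 channel, ex 488/em 535 nm / Timing: 12 min plus 1 h, RT / Buffer or medium: PBS plus Tween 20 (0.05%) and BSA (0.1%)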
# An asterisk follows results filed as active; x = no result given. An excerpt weighted towards active compounds, which were near 1% of everything screened.
SMILES,pCIP destab,CTSL1 counter,Hep lipid drop,Arrestin-AP2 inh
Cc1ccc(S(=O)(=O)N(CCC#N)CCN2CCCC2)cc1,1,78*,x,11
CC(C)=C1SC(N2CCCCC2)=NC1=O,-4,-1,-5,13
Cc1cc(C)nc(N(C#N)CC(=O)c2ccccc2)n1,-17,69*,1,-3
COC(CN(C(=O)CCl)C(C(=O)NC1CCCC(C)C1C)c1ccc(C)cc1)OC (stereo not drawn),-11,61*,7,0
Cc1ccc(-n2c(N)c(C(=O)Nc3c(C)n(C)n(-c4ccccc4)c3=O)c3nc4ccccc4nc32)cc1C,2,5,70*,x
COCCN1C(=O)N[C@@H](CCc2ccccc2)C(C(C)=O)=C1C,-8,0,3,x
Cc1ccc(NC(=O)CN(C)C(=O)C(C)OC(=O)CNC(=O)c2ccc(Cl)c([N+](=O)[O-])c2)cc1 (stereo not drawn),x,28*,x,22
Cc1occc1C(=O)N/N=C/c1ccc(-c2ccccc2)cc1,-2,1,-8,11
CSc1nc(=S)n(-c2ccc([N+](=O)[O-])cc2)c(C)c1C(C)=O,-6,1,0,6
COc1ccc(S(=O)(=O)N2CCOC23CCN(C(=O)c2ccc(Cl)cc2Cl)CC3)cc1,-5,-3,-4,-14
N/C(CCS(=O)(=O)c1ccc(Cl)cc1)=N\OC(=O)c1ccc(Cl)cc1,8,17*,3,0
COc1ccc(-c2ccccc2)cc1NCc1ccccc1C,-4,0,-2,-19
CC(C)(C)OC(=O)N[C@@H](Cc1ccccc1)c1nnc(S(=O)(=O)Cc2ccccc2)o1,-27,25*,x,x
Cc1cc(C)cc(OCC(=O)OCC(=O)Nc2cc(C)nn2-c2ccccc2)c1,x,x,x,31
CC(C)(C)OC(=O)N1CCN(c2ccc(NC(=O)Cn3nnc(-c4ccccc4)n3)cc2)CC1,-10,7,84*,4
CCC(c1ccc(O)cc1)C(CC)c1ccc(O)cc1 (stereo not drawn),x,2,x,-4
COc1ccc(C(N)c2nccc3cc(OC)c(OC)cc23)cc1OC (stereo not drawn),13,26*,-1,-5
CN1CCN(C2=C(NS(=O)(=O)c3cccs3)C(=O)c3ccccc3C2=O)CC1,-4,-4,-8,2
Cc1nnc(NC(=O)C2C3C=CC(O3)C2C(=O)O)s1 (stereo not drawn),-11,-4,-6,x
CCN(CCO)c1nc(SC)nc2c1sc1nc(-c3ccco3)c3c(c12)CCC3,-4,18*,x,2
COc1ccc(NC(=O)CSc2cccc3cccnc23)c(OC)c1,-10,-9,5,7
Cc1ccc(S(=O)(=O)N(CC(=O)N2CCCCCC2)c2ccccc2)cc1,-2,0,-6,25
CCCc1c(C(=O)N/N=C/c2ccc(OCc3ccccc3)c(OC)c2)nnn1-c1nonc1N,-14,17*,-29,0
Cc1ccc(-c2nn(-c3ccccc3)cc2NC(=O)CCl)cc1,9,82*,15,-8
O=C(COC(=O)[C@H](Cc1ccccc1)N1C(=O)c2ccccc2C1=O)Nc1ccc2c(c1)OCO2,-12,23*,3,29
SMILES,pCIP destab,CTSL1 counter,Hep lipid drop,Arrestin-AP2 inh
COC(=O)[C@@]12CCCN1[C@H](c1ccc(-c3ccc(OC)cc3)c(OC)c1)[C@@H]1C(=O)N(C)C(=O)[C@@H]12,x,0,x,-3
O=C(Nc1ccc(NC(=O)c2ccc(Cl)c(S(=O)(=O)N3CCOCC3)c2)cc1)c1ccccc1,-11,1,8,6
COc1cccc(C(=O)Oc2ccc3c(C)cc(=O)oc3c2C(C)=O)c1,-29,4,-5,-6
OCCC1CN(Cc2cccn2-c2ccccn2)CCN1C1CCCCC1 (stereo not drawn),-6,74*,-2,7
O=C(CC1C(=O)NCCN1Cc1ccc(F)cc1)NC1CCCCCCC1 (stereo not drawn),7,19*,-19,9
O=C1C(Cl)=C(N2CCOCC2)C(=O)N1c1ccccc1F,-2,30*,20,-3
N#CC1=C(N)C(C#N)(C#N)[C@H](c2ccncc2)[C@H]2CN(C(=O)OCc3ccccc3)CC=C12,4,19*,-5,10
O=C(/C=C/Nc1ccc([N+](=O)[O-])cc1)c1ccc(Br)cc1,-7,17*,3,3
O=C(CCl)Nc1ccccc1Sc1ccc(Cl)cc1,6,21*,5,8
C/C(Cl)=C\COc1cc(C)nc2c(Br)cccc12,-11,-4,-11,-1
Oc1oc(-c2ccccc2)nc1C=NCc1ccncc1,-3,36*,0,1
COC(=O)c1ccc(C(=O)NC2CCCc3c2cnn3-c2ccc(C)c(C)c2)cc1 (stereo not drawn),0,1,-136,-11
CCc1ccc(C(=O)CN(C#N)c2nc(C)cc(C)n2)cc1,6,58*,x,4

# Assay outcomes deposited in PubChem BioAssay by several laboratories.
